MC4R antagonist – MC4R antagonists of cAMP signaling, primary screen, cell-based, TR-FRET, antagonist arm of biased-ligand search. MC4R-expressing cells, MTII-stimulated cAMP, LANCE TR-FRET. inhibition, % at 6.5 µM. 0.48% of 360,000 active. AID 540295, 2011;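 active = inhibition above its plate's cutoff, the mean of tested wells on that plate plus 3 SD, cut at about 29% in these data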;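 also: 0% = Melanotan II alone and 100% = Melanotan II plus saturating MCL0020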
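Assay system: U2OS-MC4R stable cell line; Also added: Melanotan II; Technique: Eu-cAMP/anti-cAMP TR-FRET, emission 671 nm; Times: 30-min compound, 1-h challenge, 1-h detection, room temperature.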
MC4R ag barr – MC4R agonists recruiting beta-arrestin, primary screen, cell-based, luminescence, agonist arm of biased-ligand search. Melanocortin receptor 4 (Homo sapiens), P32245. activation, % at 8.9 µM. AID 540308, 2011. U2OS MC4R beta-arrestin complementation; percent of melanotan II response, DMSO zero. 0.98% of 360,000 active;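 active = activation above a per-plate cutoff, the mean activation of sample wells on that plate plus 3 SD, cut at about 8% in these data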
Myeloid diff 2 – induction of myeloid progenitor differentiation, primary screen, cell-based, flow cytometry, MLPCN library; ER-HoxA9 myeloid progenitors, lysozyme-GFP differentiation; calls only at 10 µM; 1% of 360,000 active; AID 624256, 2012;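 active = normalized GFP-positive differentiation at or above the plate's own cutoff, the solvent-only control mean plus 3 SD; inconclusive = no clear call, values can overlap the other calls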;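 also: cells exposed to compound for four days before flow analysis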
Granule exo inh – LAMP-1 surface exposure blockers, TALL-104 cells – cell-based, flow cytometry, MLPCN library, primary screen. 0.66% of 360,000 active. inhibition, % at 10 µM. TALL-104 LAMP-1 surface exposure; cells stimulated with thapsigargin and PMA;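 active = inhibition above about 55%, limit read from the data; inconclusive = no clear call, values can overlap the other calls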
EBI2 antag – EBI2 receptor antagonists, beta-arrestin recruitment, primary screen, cell-based, luminescence, 7a,25-OHC stimulation, uHTS. inhibition, % at 5 µM. 0.81% of 360,000 active. AID 651636, 2012. 7a,25-OHC stimulated; in the data active = inhibition above about 38%;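 also: enzyme fragment complementation signal reports receptor beta-arrestin coupling in cells; 0% = agonist plus DMSO wells and 100% = wells without agonist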
Target sequence (P32249 whole entry, looked up, the tested form may be a part): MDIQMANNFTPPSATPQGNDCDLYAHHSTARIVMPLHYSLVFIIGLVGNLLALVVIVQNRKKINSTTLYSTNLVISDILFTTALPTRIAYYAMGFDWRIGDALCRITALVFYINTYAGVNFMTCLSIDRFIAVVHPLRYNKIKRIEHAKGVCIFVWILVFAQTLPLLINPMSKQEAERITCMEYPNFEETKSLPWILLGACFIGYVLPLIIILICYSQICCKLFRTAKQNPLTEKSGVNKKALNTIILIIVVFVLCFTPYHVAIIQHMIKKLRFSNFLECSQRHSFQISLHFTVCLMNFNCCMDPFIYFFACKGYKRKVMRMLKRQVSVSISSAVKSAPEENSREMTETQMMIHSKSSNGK
Myeloid diff – inducers of myeloid progenitor differentiation, confirmation, cell-based, GFP/Mac1 flow cytometry, cherry pick 01; shares compounds with Myeloid diff 2; ER-HoxA9 myeloid progenitors, GFP/Mac1 double-positive flow; calls only; 2% of 2,300 active; AID 651706, 2012;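 active = share of green or green-and-red cells above 9 and 9% in run 1 or 4 and 3% in run 2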
GFP autofluor – counter-screen for myeloid differentiation promoters: compound fluorescence. shares compounds with Myeloid diff 2. ER-HoxA9 myeloid progenitors, no estrogen, GFP autofluorescence flow cytometry; vehicle wells 0%, positive control 100%. fluorescence response, % (test concentration not listed). 7.4% of 2,300 active. AID 651707;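 active = over 5% cells positive for green fluorescent reporter, or over 2% positive for both it and APC stain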;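 also: range taken on the double positive population between DMSO and positive control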
The depositor's hits bear a star; i = inactive; ? = inconclusive; . = no result given; + = active, no number. An excerpt weighted towards active compounds, which were near 3.7% of everything screened.

SMILES | MC4R antagonist | MC4R ag barr | Myeloid diff 2 | Granule exo inh | EBI2 antag | Myeloid diff | GFP autofluor
CC(=O)Nc1cccc(C(=O)OCc2csc(CC(=O)Nc3ccccc3C)n2)c1 | 10.7 | -0.9 | i | -1.5 | -5.4 | . | .
CC1CC(C)(C)NC(=S)N1CCCC(=O)NCc1ccccc1 (centres undefined) | 17.3 | 2.6 | i | -2.0 | 2.7 | i | 0.0
C=CC[C@H](CC(=O)N(CCO)Cc1ccccc1)C(=O)N[C@@H](COC(=O)[C@@H](CC=C)Cc1ccc(F)cc1)Cc1c[nH]c2ccccc12 | 7.6 | -1.4 | i | 53.7 | 18.9 | i | 0.0
CC1CCN(C(=O)C(C)NCc2ccc(F)cc2)CC1 (centres undefined) | 3.5 | -1.6 | i | -11.4 | 2.6 | . | .
CC(C)c1ccc(NC(=S)Nc2ccc3[nH]c(=O)[nH]c3c2)cc1 | 21.7 | 1.8 | i | 4.9 | 27.3 | . | .
COCCN=C1N[C@@H](c2ccccc2)C(C(=O)OC)=C(C)N1Cc1ccccc1 | 10.5 | -0.8 | i | 0.7 | 2.1 | . | .
O=C(Nc1cccc(C(F)(F)F)c1)C1C2CC3OC(=O)C1C3C2 (centres undefined) | 9.0 | 1.0 | + | -0.6 | 7.3 | i | 0.0
COc1cccc(C(O)c2nc(-c3ccccc3C)cs2)c1 (centres undefined) | 3.7 | 0.0 | + | -8.1 | 4.1 | i | 0.3
O=C(O)CCNS(=O)(=O)c1ccc(Oc2ccccc2)cc1 | 8.0 | -0.5 | i | 2.1 | 1.7 | i | 0.0
O=C1CN(C(=O)COC(=O)CCSc2ccccc2Cl)c2ccccc2N1 | 5.2 | -1.4 | + | -2.9 | -1.8 | i | 0.0
NC(=O)Nc1ccc(Oc2c(F)c(F)c(F)c(F)c2F)cc1 | -2.1 | 0.9 | i | 2.1 | 1.9 | i | 0.2
COc1ccc(CN(CCN(C)C)c2ccccn2)cc1 | 8.3 | -0.1 | i | -0.8 | -0.2 | . | .
CN(Cc1ccccc1)C(=O)c1ccc(NC(=O)Cc2cccc(NC(=O)C3CCCN(C(=O)C4CCCCC4)C3)c2)cc1 (centres undefined) | 5.2 | 0.7 | i | -15.6 | -7.7 | i | 0.0
O=C1C=CC(=NN=C(c2ccccc2)c2ccccc2)C=C1 | . | . | i | 3.8 | 3.1 | . | .
COc1ccc(CC(N)c2csc(NC(=O)c3cc(C(C)(C)C)nn3Cc3ccccc3)n2)cc1 (centres undefined) | 14.3 | 4.5 | + | 17.3 | -0.6 | i | 0.0
COc1ccc(-c2cc(-c3cc(OC)ccc3O)[nH]n2)cc1 | -3.0 | 4.5 | i | 2.0 | 29.4 | i | 1.2
C[C@@H]1CN([C@@H](C)CO)C(=O)CCCn2cc(nn2)CO[C@H]1CN(C)C(=O)Oc1ccccc1 | 7.1 | -0.9 | i | 5.3 | -7.6 | . | .
Cc1cc2c3c(c1)C1(C(=O)N3C(C)(C)CC2C)C(C#N)=C(N)Oc2n[nH]c(C)c21 (centres undefined) | 1.1 | -2.0 | i | -0.4 | -6.3 | . | .
COc1cc(OC)cc(C(=O)NCC(=O)NC(C)CCc2ccccc2)c1 (centres undefined) | 6.4 | -0.3 | i | -29.4 | -3.8 | . | .
O=C(CC1SCCNC1=O)Nc1cccc(C(F)(F)F)c1 (centres undefined) | -6.6 | 4.5 | + | 0.9 | -12.0 | i | 0.0
CC(C)CN(C(=O)c1ccc([N+](=O)[O-])s1)c1c(N)n(Cc2ccccc2)c(=O)[nH]c1=O | 0.9 | -3.0 | + | -3.7 | -17.7 | i | 0.7
COc1ccc(N2CCN(C(=O)c3ccc(S(=O)(=O)N4CCCC4)cc3)CC2)cc1 | 4.9 | 1.7 | i | -7.3 | 3.5 | . | .
O=C(NC1CC1)C1CCN(Cc2cnn(-c3ccccc3)c2-n2cccc2)CC1 | 16.7 | 1.3 | + | -0.5 | 1.7 | i | 0.9
COC(=O)CSc1nc(C)cc(C(F)(F)F)c1C#N | -9.5 | 0.0 | i | 1.4 | -12.8 | . | .
Cc1ccc2oc(=O)c3cnn(CC(=O)N(CCN(C)C)Cc4ccco4)c3c2c1 | 1.3 | -0.1 | i | 2.7 | 30.7 | . | .
SMILES | MC4R antagonist | MC4R ag barr | Myeloid diff 2 | Granule exo inh | EBI2 antag | Myeloid diff | GFP autofluor
O=C1CN(C(=O)CSc2nc3cc(Cl)ccc3c(=O)n2Cc2ccccc2)c2ccccc2N1 | 13.7 | -5.4 | i | 2.5 | 26.1 | . | .
CCN(CC)c1ccc(/C=C2\CCC(/C=C(\C#N)C(=O)Nc3ccccc3F)=C2N2CCOCC2)cc1 | -5.8 | -3.7 | i | -0.1 | 19.4 | i | 5.5*
CCN1CCN(c2ccc(S(=O)(=O)N3CCCCC3)cc2NC(=O)c2ccc([N+](=O)[O-])s2)CC1 | -7.2 | -2.9 | + | 6.6 | -24.5 | i | 0.0
CCN1CCN(CC(=O)Nc2ccc(S(=O)(=O)N3C(C)CCCC3C)cc2)CC1 (centres undefined) | -1.4 | -1.1 | i | -12.9 | 3.4 | i | 0.0
O=C(Nc1ccc([N+](=O)[O-])cc1)C(c1ccccc1)c1ccccc1 | 14.8 | 5.5 | i | 2.3 | 1.9 | . | .
O=C(CNC(=O)c1ccc(Br)o1)Nc1ccc(N2CCCCCC2)cc1 | 6.2 | -2.1 | + | 0.5 | 4.7 | i | 0.0

Bioassay records: PubChem BioAssay, several laboratories
